Experimental data gathered from unrelated publications.
Each line is one published result; the experiments were not run side by side.
Target: Receptor-interacting serine/threonine-protein kinase 2 (RIPK2, Homo sapiens, UniProt O43353)

| SMILES | test | setting | measurement | value |
| --- | --- | --- | --- | --- |
| Cn1cc(-c2cccc(N3CCc4c(sc5c4CC(C)(C)C5)C3=O)c2CO)cc(Nc2ccncn2)c1=O | enzyme activity, inhibitor | 1 µM | inhibition | 1% |
| Nc1ncc(-c2nc(N3CCOCC3)nc(N3CCOCC3)n2)c(C(F)F)n1 | binding, competition with immobilised ligand | 10 µM | remaining binding | 100% |
| O=c1[nH]c2ccccc2n1C1CCN(Cc2ccc(-c3[nH]c4cc5ncnc5cc4nc3-c3ccccc3)cc2)CC1 | cell-free assay | 0.5 µM | remaining signal | 89.2% |
| Cn1cc(-c2cc(F)cc(N3CCn4c(cc5c4CCCC5)C3=O)c2CO)cc(Nc2ccc(N3CCN(C4COC4)CC3)cn2)c1=O | enzyme activity, inhibitor | 0.1 µM | inhibition | -5% |
| N#CC1(c2ccccn2)CCN(Cc2cc(C(=O)O)c(=O)n3ccccc23)CC1 | cell-free assay, competition with immobilised ligand | 1 µM | remaining binding | 92% |
| CC(C)(C)c1cc(C=C(C#N)C#N)cc(Br)c1O | enzyme activity, inhibitor | 0.5 µM | remaining activity | 32.8% |
| Cc1nn(C)cc1-c1nc2c(N3CCN(Cc4ccc(Cl)cc4)CC3)c(Cl)cnc2[nH]1 | binding, competition with immobilised ligand | 1 µM | remaining binding | 100% |
| Cn1cncc1[C@@](O)(COc1ccc(C#N)cc1-c1ccc(OC(F)(F)F)cc1)c1ccc(C#N)cc1 | cell-free assay, competition with immobilised ligand | 1 µM | remaining binding | 100% |
| COc1ncccc1-c1cnn2ccc(N3CCN(C(=O)OC(C)C)CC3)nc12 | binding, competition with immobilised ligand | 1 µM | remaining binding | 51% |
